Experimental data as given in ChEMBL document CHEMBL1125386, “Small atrial natriuretic peptide analogues: design, synthesis, and structural requirements for guanylate cyclase activation” (J Med Chem, 1992).

Key:
[1] = In vitro Biological half-life in crude homogenate of rabbit renal cortex; assay type: ADME, Oryctolagus cuniculus
Oryctolagus cuniculus = species: Oryctolagus cuniculus; experiment: In vitro vasorelaxant potency at dose 10 e -8 to 10 e-4 M using rabbit aortic rings precontracted with histamine; assay type: functional; settings: Aorta
How it was run: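 Rabbit aortic rings (4–5 mm) in Krebs-Henseleit buffer, gassed 95:5 O2/CO2, pH 7.4, isometric tension, baseline 2 g held 2 h. Rings contracted with 3 μM histamine, then six cumulative half-log peptide increments over 90 min, range 10⁻⁸ to 10⁻⁴ M. Triplicate determinations.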

Which results are given for `CC[C@H](C)[C@@H]1NC(=O)[C@H](CCCN=C(N)N)NC(=O)CNC(=O)CNC(=O)[C@H](Cc2ccccc2)NC(=O)[C@@H](NC(=O)[C@H](CO)NC(=O)[C@@H](N)CO)CSSC[C@@H](C(=O)O)NC(=O)[C@H](CCCN=C(N)N)NC(=O)[C@H](Cc2ccccc2)NC(=O)[C@H]([C@@H](C)CC)NC(=O)[C@H](CCCN=C(N)N)NC(=O)[C@H](CC(=O)O)NC1=O`?
half-life [1]: < 2 min; EC50 (Oryctolagus cuniculus): 2 µM
